Compounds with a hit are over-represented: about 1.7% of the library has one in this group of screens.
PGC1a acetyl inh: lowers PGC1a acetylation signal in U2OS cells; AlphaScreen anti-acetyl-lysine; with virally co-expressed GCN5 acetyltransferase; inhibition, % at 15.6 µM; actives 0.17% (n = 350,000);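 active = every replicate shows inhibition of at least 40%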;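 also: 0% = neutral control wells and 100% = positive control wells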
CAL PDZ FP-1: blocks peptide binding to the human CAL PDZ domain; Q9HD26; purified CAL PDZ, TMR-peptide fluorescence polarization, 1 h; inhibition, % at 24.9 µM; actives 0.92% (n = 300,000);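 active = mean inhibition of at least 30% with at least half of replicates also reaching 30%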;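 also: 0% = DMSO neutral control and 100% = excess unlabeled competitor peptide PRC23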
CAL PDZ FP-2: inhibitors of human CAL PDZ peptide binding. Q9HD26. purified CAL PDZ, TMR-peptide fluorescence polarization, 1 h. inhibition, % at 20 µM. actives 0.02% (n = 330,000). AID 504414;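 active = highest replicate inhibition of at least 40%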;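 also: plate controls were DMSO neutral control wells for no effect and unlabeled competitor peptide control wells for full effect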
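Material: tagged CAL PDZ protein CerCALP, purified; buffer or medium: sodium phosphate/NaCl buffer pH 7.4 with TCEP, IgG, Thesit; also added: fluorescent TMR peptide probe; schedule: 1 h incubation at room temperature before polarization reading; technique: fluorescence polarization from S- and P-plane intensities, G-factor corrected; control set: unlabelled peptide and DMSO controls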
miR-122 sensor: blocks miR-122 activity in Huh7 sensor cells | Huh7 miR-122 Renilla luciferase sensor, 48 h; neutral wells = 0, positive control = 100 | activation (reporter increase), % at 12.5 µM | actives 0.3% (n = 340,000) | AID 602342;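 active = mean replicate activation score at least 90 and every replicate individually at or above 90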;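 also: higher luciferase means less miR-122 activity so hits act as miR-122 inhibitors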
ARNT-TACC3 inh: disrupts binding between human ARNT and TACC3; Q9Y6A5; actives 0.66% (n = 390,000); AID 623870; AlphaScreen His-ARNT PAS-B/GST-TACC3 binding, luminescence; TACC3 fragment carries E629A point mutation; inhibition, % at 9.99 µM;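 active = mean inhibition of replicates at least 50% and at least half of replicates each reaching 50%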;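 also: 0% = complete ARNT plus TACC3 wells and 100% = ARNT alone without TACC3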
CFTR F508del cor: CFTR F508del correction in bronchial cells. CFBE cells, YFP halide quenching; stimulated with forskolin plus potentiator P3; % fluorescence drop versus neutral controls. activity (quench increase), % at 7.58 µM. actives 0.36% (n = 350,000). AID 720511;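 active = mean added fluorescence quench of at least 8% versus neutral control, with both replicates also reaching 8%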;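 also: cells transiently co-express mutant CFTR-F508del with the halide-sensitive YFP; corrector assay measuring rescue of mutant channel to the surface after 24 h compound exposure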
ARNT Alpha ctr-1: counter-screen for ARNT/TACC3 inhibitors: AlphaScreen artifacts; shares compounds with ARNT-TACC3 inh; His-ARNT PASB-GST AlphaScreen artifact counter-screen, luminescence; AC50, µM (highest dose often 68 µM), for the others: at the top dose activity change, negative = signal decrease; actives 50% (n = 1,200); AID 651705;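 active = every separate test run was called active for a drop in luminescence, with AC50 within twice the top valid dose, actives reach about 71 µM in these data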
ARNT Alpha ctr-2: produces AlphaScreen artifacts in ARNT-TACC3 counter-screen; shares compounds with ARNT-TACC3 inh; actives 70% (n = 45); Dual-tagged His-ARNT PASB-GST AlphaScreen artifact counter-screen; AC50, µM;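 active = luminescence drop, with half-maximal potency fitted within twice the sample's top valid dose, cut at about 70 µM in these data; inactive = the rest, including signal moving the wrong way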
Starred values were filed as active, the others as inactive; i = inactive; · = no result given; [ ] = another dose, or the depositor's remark.

SMILES | PGC1a acetyl inh | CAL PDZ FP-1 | CAL PDZ FP-2 | miR-122 sensor | ARNT-TACC3 inh | CFTR F508del cor | ARNT Alpha ctr-1 | others
CC(Oc1cccc(Cl)c1)C(=O)Nc1nc(-c2ccccn2)cs1 (stereo not given) | -2.5 | 6.4 | -3.1 | · | 53.3* | 2.7 | -17.9%
Cc1ccc(NC(=O)CN(C)C(=O)COc2cccc3cccnc23)cc1 | · | -1.3 | -2.4 | · | 58.3* | · | -17.1%
CC(C)NC(=O)N1[C@H](C(=O)N2CCC(Cc3ccccc3)CC2)[C@@H](CO)[C@@H]2Cn3c(cccc3=O)[C@@H]21 | -1.1 | · | · | 21.8[16.7 µM] | 13.4 | -1.1 | ·
c1cncc(-c2nc(NCCCn3ccnc3)c3ccccc3n2)c1 | 11.7 | 8.8 | -2.2 | · | 63.3* | 3.2 | 66.4µM*
C[C@@H]1CN([C@@H](C)CO)C(=O)c2cccc(NC(=O)C3CC3)c2O[C@@H]1CN(C)Cc1ccc(Cl)c(Cl)c1 | 2.9 | · | · | 8.0[16.7 µM] | -5.6 | 2.6 | ·
COc1ccc(-c2cc(NCCc3ccncc3)n3ncnc3n2)cc1 | -1.7 | · | -2.0 | 24.1 | -1.0 | · | ·
C[C@@H]1CN([C@H](C)CO)C(=O)c2cc(NC(=O)Cc3ccccc3)ccc2O[C@@H](C)CCCCO[C@H]1CN(C)S(=O)(=O)c1cn(C)cn1 | 6.3 | · | · | 1.7[16.7 µM] | -12.9 | -4.0 | ·
Cc1cccc(OCc2nc(-c3ccccn3)n[nH]2)c1 | -4.1 | · | 0.1 | -2.4 | 67.4* | · | 35µM*
CCC(=O)Nc1ccc2c(c1)OC[C@H](C)N(C(=O)Cc1ccccn1)C[C@@H](C)[C@@H](OC)CN(C)C2=O | 1.0 | · | · | 15.8[16.7 µM] | -4.0 | -0.1 | ·
Cc1ccc(S(=O)(=O)Nc2ccc3c(c2)C(=O)N([C@@H](C)CO)C[C@H](C)[C@@H](CN(C)C(=O)NC(C)C)OCCCC[C@@H](C)O3)cc1 | -4.9 | · | · | · | · | 0.2 | ·
COc1ccc(C(=O)Nc2nc3ccccc3[nH]2)cc1S(=O)(=O)N1CCOCC1 | -8.9 | · | -4.5 | -1.3 | 50.8* | -0.1 | -29.1%
O=C(N[C@H]1CC[C@H](CCn2cc(-c3ccccn3)nn2)O[C@H]1CO)c1cccnc1 | -1.9 | · | · | · | 85.0* | 3.1 | 43.9µM*
O=C(CSc1ccc(-c2ccccn2)nn1)NC1CCCC1 | -6.2 | -7.9 | -0.3 | · | 59.0* | 0.1 | 17.9µM*
CC1=Nn2c(nnc2-c2ccccn2)SC1 | · | -1.6 | -1.6 | · | 44.1* | · | -14.8%
O=C(CSc1nc(-c2ccccc2)ns1)N1CCOCC1 | · | -2.7 | -0.6 | · | -6.1 | 0.0 | ·
CC(C)NC(=O)Nc1ccc2c(c1)C(=O)N([C@H](C)CO)C[C@@H](C)[C@H](CN(C)Cc1ccc(Oc3ccccc3)cc1)O2 | -8.4 | · | · | 0.1[16.7 µM] | 2.8 | -2.1 | ·
COCc1cn(CC[C@H]2CC[C@@H](NC(=O)c3ccncc3)[C@@H](CO)O2)nn1 | 3.1 | · | · | · | -19.4 | 3.7 | ·
CCOc1cc(/C=C/C(=O)O)ccc1OCCOc1ccccc1 | · | -20.8 | -1.7 | · | 1.4 | 0.5 | ·
COc1cccc(/C=N/NC(=O)C(=O)N2CCCCCC2)c1O | · | -1.3 | -0.6 | -5.1 | 60.0* | 4.6 | -18.6%
S=C1NC(c2ccccc2)=CC(c2ccccc2)N1 (stereo not given) | -0.4 | 5.5 | -0.2 | -3.7 | 1.8 | -0.2 | ·
CCO/C=C1/C(=O)N(Cc2ccccc2)C(=O)c2ccccc21 | · | -3.9 | 0.2 | · | 25.4* | -3.4 | 0.0%
COc1ccc(S(N)(=O)=O)cc1C(=O)NCC(C)(C)N1CCOCC1 | · | -2.4 | -1.6 | -4.6 | 2.4 | -3.5 | ·
O=C(CNCc1ccccn1)Nc1cc(C(F)(F)F)ccc1N1CCOCC1 | -4.5 | -0.2 | -0.5 | 2.0 | 58.0* | -2.9 | -19.1%
FC(F)(F)c1cccc(-c2nn[nH]n2)c1 | 1.0 | 0.4 | -1.9 | · | -11.2 | -0.8 | ·
CO[C@H]1CN(C)C(=O)c2cc(NC(=O)c3ccccc3F)ccc2OC[C@H](C)N(C(C)=O)C[C@H]1C | 0.0 | · | · | · | -2.6 | -1.0 | ·
SMILES | PGC1a acetyl inh | CAL PDZ FP-1 | CAL PDZ FP-2 | miR-122 sensor | ARNT-TACC3 inh | CFTR F508del cor | ARNT Alpha ctr-1 | others
CC(C)C#Cc1ccc([C@@H]2[C@H](CO)N3C(=O)CN(S(=O)(=O)c4ccccc4)C[C@@H]23)cc1 | -3.2 | · | · | · | · | 1.4 | ·
c1ccc(-c2nc(-c3ccncc3)n[nH]2)nc1 | · | 0.2 | 0.9 | · | 69.7* | 3.8 | 22.9µM* | ARNT Alpha ctr-2=5.08*
COc1ccc(-c2cnc3c(c2)C(=O)N([C@@H](C)CO)C[C@@H](C)[C@H](CN(C)Cc2cccnc2)O3)cc1 | -3.6 | · | · | 2.9[16.7 µM] | -4.1 | 2.4 | ·
CC(C)NC(=O)N(C)C[C@H]1Oc2c(NC(=O)Nc3ccccc3)cccc2C(=O)N([C@@H](C)CO)C[C@@H]1C | -7.1 | · | · | 2.8[16.7 µM] | -1.9 | -0.3 | ·
C[C@@H]1CN([C@@H](C)CO)S(=O)(=O)c2ccc(-c3ccc(C#N)cc3)cc2O[C@@H]1CN(C)C | -1.6 | · | · | -2.2[16.7 µM] | 1.4 | -1.3 | ·
CC(C)CC(CO)NS(=O)(=O)c1cccc(Cl)c1F (stereo not given) | 8.9 | -3.0 | -0.5 | -13.7 | 2.6 | -1.9 | ·
O=C(CN1CC(=O)Oc2ccccc21)NCc1ccco1 | -12.0 | -3.0 | -1.2 | 1.1 | 61.3* | · | 19.3µM*
COc1ccccc1-c1nnc(NC(=O)Cc2ccccc2)o1 | · | -2.7 | -2.0 | 2.2 | 54.0* | -0.5 | -23.2%
Cc1noc(C)c1S(=O)(=O)Nc1cccc2c1O[C@@H](CN(C)C)[C@@H](C)CN([C@H](C)CO)C2=O | 1.1 | · | · | 0.4[16.7 µM] | -5.9 | -1.2 | ·
Oc1ccc(/C=N/Nc2ncc(Br)cn2)c(O)c1 | 8.9 | 1.1 | 0.2 | -1.6 | 56.9* | · | 30µM*
CCCNC(=O)Nc1ccc2c(c1)C(=O)N(C)C[C@@H](OC)[C@@H](C)CN(CC1CCCC1)[C@@H](C)CO2 | 3.2 | · | · | 9.6[16.7 µM] | · | 1.4 | ·
